{"source": "ChEMBL document CHEMBL4680221", "about": "“Discovery of pyrazole derivatives as cellular active inhibitors of histone lysine specific demethylase 5B (KDM5B/JARID1B)” (Eur J Med Chem, 2020)", "key": {"[1]": {"test_system": "MKN-45", "assay": "Inhibition of KDM4 in human MKN-45 cells assessed as increase in H3K9me2 accumulation at 0.5 to 20 uM measured after 5 days by Western blot analysis", "assay_type": "cell-based", "conditions": "dose 0.5-20 µM, time 5.0 day", "how_it_was_run": "(§1)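 MKN45 cells were treated for 5 days and lysed in RIPA buffer. About 30 µg protein was run on 10% SDS-PAGE and transferred to 0.2 µm nitrocellulose, then blocked with 5% milk in PBS for 2 h. Blots were probed for histone methylation marks with histone 3 as loading control and detected by ECL.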"}, "[2]": {"test_system": "MKN-45", "assay": "Inhibition of KDM4 in human MKN-45 cells assessed as increase in H3K9me3 accumulation at 0.5 to 20 uM measured after 5 days by Western blot analysis", "assay_type": "cell-based", "conditions": "dose 0.5-20 µM, time 5.0 day", "how_it_was_run": "as §1"}, "[3]": {"test_system": "MKN-45", "assay": "Antiproliferative activity against human MKN-45 cells assessed as reduction in cell proliferation measured after 4 days by MTS assay", "assay_type": "functional, cell-based", "conditions": "MKN-45, 96 h", "how_it_was_run": "(§2)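 MKN45 cells were seeded at 3×10^3 cells per well and treated for 4 or 6 days, as indicated. Proliferation was read by MTS assay and IC50 derived. Three independent experiments, mean ± SD.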"}, "[4]": {"test_system": "MKN-45", "assay": "Inhibition of KDM6 in human MKN-45 cells assessed as increase in H3K27me2 accumulation at 0.5 to 20 uM measured after 5 days by Western blot analysis", "assay_type": "cell-based", "conditions": "dose 0.5-20 µM, time 5.0 day", "how_it_was_run": "as §1"}, "[5]": {"molecular_target": "T1, Lysine-specific demethylase 5C (Homo sapiens, UniProt P41229)", "T1 sequence (P41229 whole entry)": "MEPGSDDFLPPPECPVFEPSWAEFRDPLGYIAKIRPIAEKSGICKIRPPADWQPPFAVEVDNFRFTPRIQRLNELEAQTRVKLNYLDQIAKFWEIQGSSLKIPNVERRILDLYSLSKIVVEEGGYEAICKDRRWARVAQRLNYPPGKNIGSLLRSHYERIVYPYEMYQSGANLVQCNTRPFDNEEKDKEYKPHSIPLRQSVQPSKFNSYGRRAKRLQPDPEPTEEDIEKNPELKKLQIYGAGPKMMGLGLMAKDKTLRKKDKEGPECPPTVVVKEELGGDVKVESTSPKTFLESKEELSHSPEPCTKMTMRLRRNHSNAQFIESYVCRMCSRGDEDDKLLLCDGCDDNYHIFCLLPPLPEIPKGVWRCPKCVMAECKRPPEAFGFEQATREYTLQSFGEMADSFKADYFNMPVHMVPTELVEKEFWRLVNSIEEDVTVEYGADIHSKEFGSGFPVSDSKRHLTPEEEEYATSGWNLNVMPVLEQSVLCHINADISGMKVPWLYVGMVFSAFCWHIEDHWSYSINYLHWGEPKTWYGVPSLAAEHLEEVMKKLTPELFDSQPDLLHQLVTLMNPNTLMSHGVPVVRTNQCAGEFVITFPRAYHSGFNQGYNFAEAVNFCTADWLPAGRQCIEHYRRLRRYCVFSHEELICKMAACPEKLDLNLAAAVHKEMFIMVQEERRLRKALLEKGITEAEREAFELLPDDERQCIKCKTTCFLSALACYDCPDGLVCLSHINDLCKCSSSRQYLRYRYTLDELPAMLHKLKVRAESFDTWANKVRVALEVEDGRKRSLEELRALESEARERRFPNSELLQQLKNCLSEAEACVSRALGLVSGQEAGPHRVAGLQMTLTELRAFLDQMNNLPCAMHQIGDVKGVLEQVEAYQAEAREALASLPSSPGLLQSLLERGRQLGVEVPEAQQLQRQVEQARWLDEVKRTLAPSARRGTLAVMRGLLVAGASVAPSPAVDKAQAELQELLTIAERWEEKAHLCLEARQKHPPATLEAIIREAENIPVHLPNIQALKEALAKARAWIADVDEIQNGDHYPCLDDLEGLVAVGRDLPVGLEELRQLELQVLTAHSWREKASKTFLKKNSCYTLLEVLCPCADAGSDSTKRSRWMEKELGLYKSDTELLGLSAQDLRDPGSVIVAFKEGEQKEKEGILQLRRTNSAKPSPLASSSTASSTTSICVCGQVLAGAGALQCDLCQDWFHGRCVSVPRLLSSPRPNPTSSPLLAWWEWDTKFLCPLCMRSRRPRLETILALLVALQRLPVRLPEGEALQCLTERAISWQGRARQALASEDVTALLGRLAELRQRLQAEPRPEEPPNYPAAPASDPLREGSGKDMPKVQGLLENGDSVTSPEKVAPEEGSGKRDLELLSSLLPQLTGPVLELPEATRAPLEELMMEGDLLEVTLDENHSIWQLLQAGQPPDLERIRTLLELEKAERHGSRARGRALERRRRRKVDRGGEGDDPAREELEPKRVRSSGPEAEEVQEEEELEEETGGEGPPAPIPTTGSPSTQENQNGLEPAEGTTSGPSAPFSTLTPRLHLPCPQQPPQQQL", "assay": "Inhibition of KDM5C (unknown origin) at 0.01 uM relative to control"}, "[6]": {"molecular_target": "T2, Lysine-specific demethylase 4A (Homo sapiens) (UniProt O75164)", "T2 sequence (whole entry)": "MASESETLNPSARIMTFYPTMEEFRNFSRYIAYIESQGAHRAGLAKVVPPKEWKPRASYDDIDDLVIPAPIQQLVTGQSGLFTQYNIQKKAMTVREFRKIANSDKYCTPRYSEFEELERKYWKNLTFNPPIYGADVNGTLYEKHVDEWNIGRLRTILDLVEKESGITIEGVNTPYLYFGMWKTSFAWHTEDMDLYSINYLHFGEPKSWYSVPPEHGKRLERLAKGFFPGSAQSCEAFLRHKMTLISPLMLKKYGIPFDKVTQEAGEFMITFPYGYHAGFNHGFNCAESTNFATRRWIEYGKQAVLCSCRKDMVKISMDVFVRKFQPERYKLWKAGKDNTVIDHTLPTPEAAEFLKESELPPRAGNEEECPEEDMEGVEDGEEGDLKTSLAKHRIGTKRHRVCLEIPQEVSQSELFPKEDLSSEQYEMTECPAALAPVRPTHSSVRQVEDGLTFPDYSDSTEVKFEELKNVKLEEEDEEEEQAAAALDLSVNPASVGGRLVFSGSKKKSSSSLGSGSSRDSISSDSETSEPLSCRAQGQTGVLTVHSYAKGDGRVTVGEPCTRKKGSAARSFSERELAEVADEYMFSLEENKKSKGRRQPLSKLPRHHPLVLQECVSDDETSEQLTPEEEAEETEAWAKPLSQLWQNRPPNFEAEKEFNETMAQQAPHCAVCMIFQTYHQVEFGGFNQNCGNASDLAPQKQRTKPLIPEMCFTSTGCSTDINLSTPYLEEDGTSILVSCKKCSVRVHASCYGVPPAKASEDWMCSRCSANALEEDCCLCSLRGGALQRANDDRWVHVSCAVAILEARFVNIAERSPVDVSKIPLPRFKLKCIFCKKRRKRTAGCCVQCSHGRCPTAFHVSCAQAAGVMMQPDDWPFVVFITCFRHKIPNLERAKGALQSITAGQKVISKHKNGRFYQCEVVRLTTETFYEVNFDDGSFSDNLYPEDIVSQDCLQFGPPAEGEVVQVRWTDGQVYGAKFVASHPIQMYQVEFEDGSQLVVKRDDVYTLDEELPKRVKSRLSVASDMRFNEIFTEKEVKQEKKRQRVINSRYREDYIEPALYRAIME", "assay": "Inhibition of KDM4A (unknown origin) at 0.01 uM relative to control"}, "[7]": {"molecular_target": "T1, Lysine-specific demethylase 5C", "assay": "Inhibition of KDM5C (unknown origin) at 1 uM relative to control"}, "[8]": {"molecular_target": "Lysine-specific demethylase 5A (Homo sapiens, UniProt P29375)", "assay": "Inhibition of KDM5A (unknown origin)"}, "[9]": {"molecular_target": "Lysine-specific demethylase 6B (Homo sapiens, UniProt O15054)", "sequence (O15054 whole entry)": "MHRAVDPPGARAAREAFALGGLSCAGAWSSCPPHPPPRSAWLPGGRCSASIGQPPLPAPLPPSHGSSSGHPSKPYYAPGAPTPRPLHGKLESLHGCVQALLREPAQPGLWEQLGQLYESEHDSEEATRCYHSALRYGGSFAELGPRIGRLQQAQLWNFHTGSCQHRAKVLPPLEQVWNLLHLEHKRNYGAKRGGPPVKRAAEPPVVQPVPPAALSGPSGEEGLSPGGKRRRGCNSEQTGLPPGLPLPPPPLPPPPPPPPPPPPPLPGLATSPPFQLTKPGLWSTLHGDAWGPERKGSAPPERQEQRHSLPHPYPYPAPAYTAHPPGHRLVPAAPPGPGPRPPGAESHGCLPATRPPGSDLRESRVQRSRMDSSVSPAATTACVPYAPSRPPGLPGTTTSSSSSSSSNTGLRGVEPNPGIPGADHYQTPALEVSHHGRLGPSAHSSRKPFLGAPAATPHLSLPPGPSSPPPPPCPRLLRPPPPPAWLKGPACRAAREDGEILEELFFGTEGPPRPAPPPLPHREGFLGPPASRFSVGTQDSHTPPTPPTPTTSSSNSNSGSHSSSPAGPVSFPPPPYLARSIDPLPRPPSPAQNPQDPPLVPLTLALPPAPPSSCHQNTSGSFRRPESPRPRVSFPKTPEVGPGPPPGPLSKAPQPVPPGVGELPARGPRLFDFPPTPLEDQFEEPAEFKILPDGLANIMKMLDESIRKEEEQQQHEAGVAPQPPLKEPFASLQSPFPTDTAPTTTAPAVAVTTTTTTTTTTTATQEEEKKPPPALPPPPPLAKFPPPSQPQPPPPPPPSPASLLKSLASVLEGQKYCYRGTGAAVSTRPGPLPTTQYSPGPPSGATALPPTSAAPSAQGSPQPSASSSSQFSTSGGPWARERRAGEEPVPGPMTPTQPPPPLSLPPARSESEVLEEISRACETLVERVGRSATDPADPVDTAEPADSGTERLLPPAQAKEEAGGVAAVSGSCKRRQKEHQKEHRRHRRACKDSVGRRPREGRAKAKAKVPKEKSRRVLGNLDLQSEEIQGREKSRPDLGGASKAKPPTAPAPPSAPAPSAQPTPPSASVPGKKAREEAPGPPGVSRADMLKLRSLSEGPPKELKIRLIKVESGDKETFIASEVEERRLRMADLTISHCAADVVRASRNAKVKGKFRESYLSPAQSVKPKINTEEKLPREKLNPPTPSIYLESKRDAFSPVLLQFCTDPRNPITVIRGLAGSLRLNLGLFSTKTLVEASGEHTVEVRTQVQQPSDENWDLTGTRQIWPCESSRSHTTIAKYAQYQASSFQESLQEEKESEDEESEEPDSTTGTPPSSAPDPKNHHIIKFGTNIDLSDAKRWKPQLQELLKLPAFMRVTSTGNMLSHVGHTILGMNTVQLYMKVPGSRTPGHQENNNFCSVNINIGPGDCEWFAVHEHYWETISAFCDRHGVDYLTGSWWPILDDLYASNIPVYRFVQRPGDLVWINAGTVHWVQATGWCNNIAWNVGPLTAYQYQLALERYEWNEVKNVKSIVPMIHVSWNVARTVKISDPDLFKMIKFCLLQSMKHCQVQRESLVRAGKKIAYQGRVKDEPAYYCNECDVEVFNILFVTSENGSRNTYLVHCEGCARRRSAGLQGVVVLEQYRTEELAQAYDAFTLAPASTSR", "assay": "Inhibition of KDM6B (unknown origin) at 1 uM relative to control"}, "[10]": {"test_system": "MKN-45", "assay": "Antiproliferative activity against human MKN-45 cells assessed as reduction in cell proliferation measured after 6 days by MTS assay", "assay_type": "functional, cell-based", "conditions": "MKN-45, 144 h", "how_it_was_run": "as §2"}, "[11]": {"molecular_target": "Lysine-specific demethylase 5B (Homo sapiens, UniProt Q9UGL1)", "sequence (Q9UGL1 whole entry)": "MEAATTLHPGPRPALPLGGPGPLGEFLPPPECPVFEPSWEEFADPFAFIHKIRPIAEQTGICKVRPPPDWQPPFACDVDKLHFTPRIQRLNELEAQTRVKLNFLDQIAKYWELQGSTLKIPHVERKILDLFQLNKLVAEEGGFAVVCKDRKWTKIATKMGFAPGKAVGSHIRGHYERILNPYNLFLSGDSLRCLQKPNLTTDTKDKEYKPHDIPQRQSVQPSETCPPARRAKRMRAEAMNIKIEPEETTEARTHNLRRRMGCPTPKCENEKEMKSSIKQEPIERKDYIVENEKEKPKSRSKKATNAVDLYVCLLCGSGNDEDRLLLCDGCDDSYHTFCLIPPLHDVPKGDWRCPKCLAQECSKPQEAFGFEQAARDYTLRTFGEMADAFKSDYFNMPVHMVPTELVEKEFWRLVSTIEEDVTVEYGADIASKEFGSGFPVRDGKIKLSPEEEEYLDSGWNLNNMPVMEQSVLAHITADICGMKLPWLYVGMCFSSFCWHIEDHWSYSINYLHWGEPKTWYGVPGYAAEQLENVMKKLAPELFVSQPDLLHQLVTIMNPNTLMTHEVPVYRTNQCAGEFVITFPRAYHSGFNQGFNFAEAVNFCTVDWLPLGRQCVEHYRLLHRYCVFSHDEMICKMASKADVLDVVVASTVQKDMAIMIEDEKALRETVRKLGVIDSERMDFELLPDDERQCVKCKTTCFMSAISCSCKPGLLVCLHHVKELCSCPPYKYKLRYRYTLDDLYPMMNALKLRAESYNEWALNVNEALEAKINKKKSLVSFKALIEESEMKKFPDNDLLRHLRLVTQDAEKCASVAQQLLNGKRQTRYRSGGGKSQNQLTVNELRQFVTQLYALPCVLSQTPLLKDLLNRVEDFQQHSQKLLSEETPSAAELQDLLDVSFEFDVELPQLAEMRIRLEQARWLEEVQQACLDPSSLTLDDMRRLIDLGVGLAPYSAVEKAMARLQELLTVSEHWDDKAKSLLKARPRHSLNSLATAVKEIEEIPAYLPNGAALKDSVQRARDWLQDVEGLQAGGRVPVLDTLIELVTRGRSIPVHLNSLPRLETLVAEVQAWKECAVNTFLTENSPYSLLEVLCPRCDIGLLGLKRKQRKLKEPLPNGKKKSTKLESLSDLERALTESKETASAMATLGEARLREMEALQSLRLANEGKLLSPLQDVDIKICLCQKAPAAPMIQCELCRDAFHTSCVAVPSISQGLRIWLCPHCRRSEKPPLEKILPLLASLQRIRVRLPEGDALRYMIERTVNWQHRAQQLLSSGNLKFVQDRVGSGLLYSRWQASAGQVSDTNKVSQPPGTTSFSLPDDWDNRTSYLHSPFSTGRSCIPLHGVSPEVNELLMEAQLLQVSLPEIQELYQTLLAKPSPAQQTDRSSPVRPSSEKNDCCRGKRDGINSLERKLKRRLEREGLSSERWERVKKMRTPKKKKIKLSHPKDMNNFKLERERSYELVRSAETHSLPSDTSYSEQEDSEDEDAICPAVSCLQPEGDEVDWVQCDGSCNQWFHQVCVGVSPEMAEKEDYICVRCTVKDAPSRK", "assay": "Inhibition of KDM5B in human MKN-45 cells assessed as increase in H3K4me2 accumulation at 0.5 to 20 uM measured after 5 days by Western blot analysis", "assay_type": "cell-based", "conditions": "dose 0.5-20 µM, time 5.0 day", "how_it_was_run": "as §1"}, "[12]": {"molecular_target": "T3, Lysine-specific demethylase 4C (Homo sapiens) (UniProt Q9H3R0)", "T3 sequence (whole entry)": "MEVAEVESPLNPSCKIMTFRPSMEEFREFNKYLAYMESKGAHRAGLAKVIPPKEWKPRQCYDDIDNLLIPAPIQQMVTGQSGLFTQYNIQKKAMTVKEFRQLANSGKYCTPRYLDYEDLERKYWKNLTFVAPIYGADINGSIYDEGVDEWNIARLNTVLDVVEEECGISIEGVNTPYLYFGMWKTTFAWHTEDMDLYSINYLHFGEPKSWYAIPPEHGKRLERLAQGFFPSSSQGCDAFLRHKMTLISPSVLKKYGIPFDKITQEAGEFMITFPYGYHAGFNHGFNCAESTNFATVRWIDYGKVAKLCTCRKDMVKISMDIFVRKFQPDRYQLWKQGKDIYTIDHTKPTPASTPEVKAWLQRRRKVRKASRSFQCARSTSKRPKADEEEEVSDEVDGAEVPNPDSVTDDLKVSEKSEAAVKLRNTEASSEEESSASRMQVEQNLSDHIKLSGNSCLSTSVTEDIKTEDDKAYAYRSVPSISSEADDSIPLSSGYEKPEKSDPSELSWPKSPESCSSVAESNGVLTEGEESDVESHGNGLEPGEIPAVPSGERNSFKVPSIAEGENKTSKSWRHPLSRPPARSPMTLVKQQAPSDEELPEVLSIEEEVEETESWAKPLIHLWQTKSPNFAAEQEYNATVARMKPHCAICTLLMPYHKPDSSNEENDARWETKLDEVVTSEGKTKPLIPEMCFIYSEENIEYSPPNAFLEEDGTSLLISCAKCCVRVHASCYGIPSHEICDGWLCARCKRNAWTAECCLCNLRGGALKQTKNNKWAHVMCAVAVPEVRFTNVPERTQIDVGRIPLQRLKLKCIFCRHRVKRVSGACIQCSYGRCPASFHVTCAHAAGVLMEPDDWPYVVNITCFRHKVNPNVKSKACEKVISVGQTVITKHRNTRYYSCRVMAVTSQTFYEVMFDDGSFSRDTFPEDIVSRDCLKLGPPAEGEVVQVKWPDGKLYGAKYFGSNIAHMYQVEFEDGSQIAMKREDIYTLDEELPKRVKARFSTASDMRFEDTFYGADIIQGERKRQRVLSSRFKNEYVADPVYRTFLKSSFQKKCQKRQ", "assay": "Inhibition of KDM4C (unknown origin) at 1 uM relative to control"}}, "note": "The source made the active and inactive calls. No cut-off for these calls is given here."}
{"compound": "COc1ccc(-n2cc(C(=O)NCC(C)(C)N3CCOCC3)c(-c3ccccc3)n2)cc1", "values": [{"measurement": "inhibition", "setting": "[1]", "result": "inactive"}, {"measurement": "inhibition", "setting": "[2]", "result": "inactive"}, {"measurement": "IC50", "setting": "[3]", "result": 26.7, "unit": "µM"}, {"measurement": "inhibition", "setting": "[4]", "result": "inactive"}, {"measurement": "inhibition", "setting": "[5]", "result": 16.4, "unit": "%"}, {"measurement": "inhibition", "setting": "[6]", "result": 5.12, "unit": "%"}, {"measurement": "inhibition", "setting": "[7]", "result": 80.2, "unit": "%"}, {"measurement": "IC50", "setting": "[8]", "result": 0.0249, "unit": "µM"}, {"measurement": "inhibition", "setting": "[9]", "result": 19.6, "unit": "%"}, {"measurement": "IC50", "setting": "[10]", "result": 20.6, "unit": "µM"}, {"measurement": "inhibition", "setting": "[11]", "result": "Active"}, {"measurement": "inhibition", "setting": "[12]", "result": 50.1, "unit": "%"}]}
